The source of these data is ChEMBL document CHEMBL1128709, “Discovery and structure-activity relationships of sulfonamide ETA-selective antagonists” (J Med Chem, 1995).

A value given as a limit tells only on which side of the number the result lay.

What is called Kb is the affinity of an antagonist, worked out from how it opposes an agonist. The term IC50 denotes the concentration that gives 50% inhibition.

Assay [1] is filed under the species Oryctolagus cuniculus. As to the kind of experiment: In vitro functional antagonistic testing by obtaining ET-1 concentration response curves in rabbit carotid artery rings in the presence or absence of antagonist. The gist of the method:
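Concentration-response curves to ET-1 in rabbit carotid artery rings. KB determined when at least 3 antagonist concentrations were tested; apparent KB calculated when only one concentration was used.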

The target in assay [2] is T1, Endothelin-1 receptor (Rattus norvegicus, UniProt P26684).
T1 sequence (P26684 whole entry): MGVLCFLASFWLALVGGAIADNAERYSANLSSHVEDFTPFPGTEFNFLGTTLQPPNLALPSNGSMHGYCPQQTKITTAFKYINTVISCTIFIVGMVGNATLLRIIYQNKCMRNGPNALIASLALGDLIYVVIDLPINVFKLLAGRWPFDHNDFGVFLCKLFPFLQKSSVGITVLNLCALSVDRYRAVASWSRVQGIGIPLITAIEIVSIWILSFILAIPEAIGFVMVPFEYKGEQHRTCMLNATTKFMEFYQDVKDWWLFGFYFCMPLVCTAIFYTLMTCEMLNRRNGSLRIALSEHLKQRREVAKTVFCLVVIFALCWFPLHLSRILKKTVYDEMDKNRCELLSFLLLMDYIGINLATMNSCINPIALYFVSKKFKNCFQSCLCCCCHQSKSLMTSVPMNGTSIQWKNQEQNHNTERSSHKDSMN
The assay is described as follows: Antagonism of [125 I]ET-1 binding to the rat endothelin receptor in vascular smooth muscle VSM-A10 cells. In kind it is cell-based.

For assay [3], the species on record is Rattus norvegicus. The assay is described as follows: Tested for antagonistic activity against ET-1 induced increase in intracellular [Ca2+] in VSM-A10 cells. It is filed as functional, cell-based. The gist of the method:
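A10 cells challenged with 3 nM ET-1; the rise in free intracellular Ca2+ was measured with and without compound. Values reported as IC50.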

As to `Cc1noc(NS(=O)(=O)c2ccc(NCc3ccccc3)cc2)c1C`, in assay [1] (read-out: KB app), the Kb worked out at 100 µM. In addition, the IC50 in assay [2] is 9.8 µM.

As for `Cc1onc(NS(=O)(=O)c2cccc3c(N(C)C)cccc23)c1C`, the Kb in assay [1] (read-out: KB app) turned out to be 0.98 µM. Also, the IC50 in assay [2] was 0.06 µM.

For the molecule `Cc1cc(NS(=O)(=O)c2cccc3c(N(C)C)cccc23)on1`, in assay [2], the IC50 was 8.9 µM.

In turn, `Cc1[n-][o+]c(NS(=O)(=O)c2cccc([N+](=O)[O-])c2)c1C` displayed a half-maximal inhibitory concentration (IC50) in assay [2] of 7.8 µM.

The molecule `Cc1noc(NS(=O)(=O)c2cccc3c(N4CCCC4=O)cccc23)c1C` had a Kb in assay [1] of 9.6 µM. The same molecule showed an IC50 in assay [2] of 0.13 µM.

Molecule `Cc1noc(NS(=O)(=O)c2cccc3ccc(N)cc23)c1C` came in with an IC50 in assay [2] of 1.4 µM. That is a single-digit micromolar value.

As to `Cc1noc(NS(=O)(=O)c2cccc3c(N(C)C)cccc23)c1Cc1ccccc1`, the IC50 in assay [2] came to 50 µM. This IC50 lies about 36-fold higher than the previous one.

Molecule `CCOC(=O)c1c(C)noc1NS(=O)(=O)c1cccc2c(N(C)C)cccc12` gave an IC50 in assay [2] of 31 µM.

Turning to `Cc1noc(NS(=O)(=O)c2cccc3c(NC(=O)C(C)C)cccc23)c1C`, in assay [2], the IC50 amounted to 0.88 µM.

For the molecule `Cc1noc(NS(=O)(=O)c2ccc(NC(=O)CN)cc2)c1C`, in assay [2], the IC50 is 6.5 µM.

As for `Cc1noc(NS(=O)(=O)c2ccc(F)cc2)c1C`, the Kb in assay [1] (read-out: KB app) came out at 40 µM. In addition, the IC50 in assay [2] amounted to 1 µM.

Regarding `Nc1ccc(S(=O)(=O)Nc2noc3c2CCCC3)cc1`, the IC50 in assay [2] was 32 µM. This lies in the double-digit micromolar range.

In turn, `Cc1noc(NS(=O)(=O)c2cccc3c(NCCCCCc4ccccc4)cccc23)c1C` returned an IC50 in assay [2] of 3.05 µM.

For the molecule `Cc1noc(NS(=O)(=O)c2ccc(NC(=O)Nc3ccccc3)cc2)c1C`, the IC50 in assay [2] turned out to be 38 µM.

Regarding `CN(C)c1cccc2c(S(=O)(=O)Nc3onc4c3CCCC4)cccc12`, the IC50 in assay [2] stood at 153 µM.

As to `O=S(=O)(Nc1nccs1)c1ccc(O)cc1`, the IC50 in assay [2] stood at 30 µM.

For the molecule `CC(C)(C)c1cc(NS(=O)(=O)c2ccc(N)cc2)no1`, the IC50 in assay [2] was over 32 µM.

In assay [1], `CCNc1cccc2c(S(=O)(=O)Nc3onc(C)c3C)cccc12` returned a Kb of 0.5 µM. The IC50 in assay [2] worked out at 0.06 µM.

`Cc1noc(NS(=O)(=O)c2cccc3c(NC(=S)Nc4ccccc4)cccc23)c1C` came in with a Kb in assay [1] of 13 µM. This molecule displayed an IC50 in assay [2] of 0.15 µM.

The molecule `Nc1ccc(S(=O)(=O)Nc2cc(-c3ccccc3)on2)cc1` displayed an IC50 in assay [2] of over 32 µM.

Consider `Cc1noc(NC(=O)c2ccc(N)cc2)c1C`, for which the IC50 in assay [2] is over 32 µM.

As to `Cc1noc(NS(=O)(=O)c2cccc3c(N4CCCCC4)cccc23)c1C`, the Kb in assay [1] (read-out: KB app) worked out at 4 µM. In assay [2], the IC50 turned out to be 1.76 µM.

For the molecule `Cc1cc(NS(=O)(=O)c2ccc(O)cc2)no1`, in assay [1] (read-out: KB app), the Kb is over 100 µM.

Turning to `Cc1noc(NS(=O)(=O)c2ccc(NC(=S)Nc3ccccc3)cc2)c1C`, the IC50 in assay [2] was 4.1 µM.

The molecule `CCCCCNc1cccc2c(S(=O)(=O)Nc3onc(C)c3C)cccc12` gave a Kb in assay [1] of 0.27 µM. The molecule also came in with an IC50 in assay [2] of 0.08 µM.

As for `CCc1noc(NS(=O)(=O)c2cccc3c(N(C)C)cccc23)c1C`, in assay [1] (read-out: KB app), the Kb worked out at 3 µM. This molecule also gave an IC50 in assay [2] of 1.17 µM.

In assay [1], `CNc1cccc2c(S(=O)(=O)Nc3onc(C)c3C)cccc12` had a Kb of 1.6 µM. In assay [2], this molecule yielded an IC50 of 0.13 µM.

Take `Cc1noc(NS(=O)(=O)c2cccc3c(N(C)C)cccc23)c1[N+](=O)[O-]`: the Kb in assay [1] (read-out: KB app) was over 100 µM. Also, the IC50 in assay [2] was 17.3 µM.

Turning to `Cc1noc(NS(=O)(=O)c2cccc3c(CN(C)C)cccc23)c1C`, the Kb in assay [1] (read-out: KB app) came out at 20 µM. In assay [2], the IC50 worked out at 2.8 µM.

As for `Cc1noc(NS(=O)(=O)c2cccc3c(N(C)C)cccc23)c1-c1ccccc1`, the IC50 in assay [2] amounted to 15.9 µM.

As for `CCCNc1cccc(S(=O)(=O)Nc2onc(C)c2C)c1`, the Kb in assay [1] worked out at 70 µM. In assay [2], this molecule showed an IC50 of 2.1 µM.

The molecule `Cc1noc(N(CC(=O)O)S(=O)(=O)c2ccc(N)cc2)c1C` showed an IC50 in assay [2] of over 32 µM.

On to `Cc1noc(NS(=O)(=O)c2ccc(NCC(=O)O)cc2)c1C`, for which the IC50 in assay [2] worked out at 12 µM. In other words, the double-digit micromolar range.

As for `Cc1noc(NS(=O)(=O)c2ccc(O)cc2)c1C`, the Kb in assay [1] (read-out: KB app) is over 100 µM.

`COC(=O)c1cccc2c(S(=O)(=O)Nc3onc(C)c3C)cccc12` had an IC50 in assay [2] of 3.38 µM.

As for `Cc1cnoc1NS(=O)(=O)c1cccc2c(N(C)C)cccc12`, in assay [2], the IC50 was 4.9 µM.

Consider `Cc1noc(NS(=O)(=O)c2cccc3c(N(C)C(C)C)cccc23)c1C`, for which the Kb in assay [1] is 0.7 µM. The same molecule registered an IC50 in assay [2] of 0.13 µM.

With `Cc1cc(NS(=O)(=O)c2ccc(N)cc2)on1`, the IC50 in assay [2] amounted to 28 µM.

Turning to `Cc1noc(NS(=O)(=O)c2cccc3c(N4CCCCC4=O)cccc23)c1C`, the Kb in assay [1] (read-out: KB app) amounted to 7 µM. The same molecule came in with an IC50 in assay [2] of 0.27 µM.

As to `CCc1c(C)noc1NS(=O)(=O)c1cccc2c(N(C)C)cccc12`, in assay [1] (read-out: KB app), the Kb came to 4 µM. In assay [2], this molecule registered an IC50 of 0.29 µM.

Take `CCCNc1ccc(S(=O)(=O)Nc2onc(C)c2C)cc1`: the Kb in assay [1] (read-out: KB app) came to 40 µM. In addition, in assay [2], the IC50 turned out to be 27 µM.

Take `Nc1ccc(S(=O)(=O)Nc2nncs2)cc1`: in assay [2], the IC50 was found to be 57 µM.

`CCOC(=O)C(C)Nc1cccc2c(S(=O)(=O)Nc3onc(C)c3C)cccc12` (stereo not drawn) showed an antagonist dissociation constant (Kb) in assay [1] of 3.1 µM. Besides, in assay [2], the IC50 came out at 0.4 µM.

`Cc1noc(NS(=O)(=O)c2cccc3c(NCCC(c4ccccc4)c4ccccc4)cccc23)c1C` gave an IC50 in assay [2] of 7.8 µM.

Consider `Cc1noc(NS(=O)(=O)c2cccc3c(N4CCCC4)cccc23)c1C`, for which the Kb in assay [1] was found to be 0.28 µM. The molecule further showed an IC50 in assay [2] of 0.03 µM.

As for `Cc1noc(NS(=O)(=O)c2cccc3c(N)cccc23)c1C`, the Kb in assay [1] (read-out: KB app) was over 10 µM.

`Cc1noc(NS(=O)(=O)c2ccc3cc(N)ccc3c2)c1C` came in with a Kb in assay [1] of 43 µM. Moreover, the IC50 in assay [2] came out at 0.66 µM.

As to `CC(=O)Nc1cccc2cc(S(=O)(=O)Nc3onc(C)c3C)ccc12`, the Kb in assay [1] (read-out: KB app) came to 40 µM.

`CC(=O)Nc1cccc2c(S(=O)(=O)Nc3onc(C)c3C)cccc12` registered a Kb in assay [1] of 11 µM.

In assay [2], `Cc1noc(N(C)S(=O)(=O)c2ccc(N)cc2)c1C` showed an IC50 of over 32 µM.

As to `Cc1noc(NS(=O)(=O)c2cccc3c(O)cccc23)c1C`, the Kb in assay [1] (read-out: KB app) came out at 100 µM. In addition, the IC50 in assay [2] was determined as 7.8 µM.

As to `CCCCN(CCCC)c1cccc2c(S(=O)(=O)Nc3onc(C)c3C)cccc12`, the IC50 in assay [2] was found to be 15.9 µM.

For `Cc1noc(NS(=O)(=O)c2cccc3c(NC(C)C)cccc23)c1C`, the Kb in assay [1] is 0.33 µM. The molecule further registered an IC50 in assay [2] of 0.02 µM.

In the case of `Cc1noc(NS(=O)(=O)c2cccc(-c3ccccc3)c2)c1C`, the IC50 in assay [2] came out at 5.4 µM.

With `Cc1noc(NS(=O)(=O)c2cccc3c(NCCCC(=O)O)cccc23)c1C`, in assay [1] (read-out: KB app), the Kb was 30 µM. In assay [2], this molecule showed an IC50 of 1.96 µM.

Molecule `Cc1noc(NS(=O)(=O)c2cccc3c(C(C)(C)O)cccc23)c1C` returned an IC50 in assay [2] of 2.89 µM.

Regarding `Cc1noc(NS(=O)(=O)c2cccc3c(NCc4ccccc4)cccc23)c1C`, the Kb in assay [1] (read-out: KB app) worked out at 0.9 µM. In assay [2], the IC50 came to 0.59 µM.

In the case of `Cc1noc(NS(=O)(=O)c2cccc3c(N(C)C)cccc23)c1C` [BMS-182874], in assay [1], the Kb was found to be 0.52 µM.

Take `Cc1cc(NS(=O)(=O)c2ccc(N)cc2)no1` [SULFAMETHOXAZOLE]: in assay [1] (read-out: KB app), the Kb was over 100 µM.

In turn, `Nc1ccc(S(=O)(=O)Nc2nccs2)cc1` [SULFATHIAZOLE] displayed an IC50 in assay [2] of 69 µM. This lies in the double-digit micromolar range.

Take `Cc1onc(NS(=O)(=O)c2ccc(N)cc2)c1C` [SULFATROXAZOLE]: in assay [3], half-maximal inhibition (IC50) was put at 40 µM.

For `CC(=O)N(c1onc(C)c1C)S(=O)(=O)c1ccc(N)cc1` [SULFISOXAZOLE ACETYL], in assay [2], the half-inhibitory concentration (IC50) worked out at 13 µM. That is a double-digit micromolar value.

For `Cc1noc(NS(=O)(=O)c2ccc(N)cc2)c1C` [SULFISOXAZOLE], the Kb in assay [1] (read-out: KB app) is over 100 µM. Further, in assay [3], the IC50 came to 40 µM.
